pKi: −log10 of the molar value. Square brackets hold non-standard residues; d marks the D form. Peptide text beside a SMILES is read from it. Nle = CCCC[C@H](N)C(=O)O
How the values were obtained:
[1] = target: T1, Delta-type opioid receptor (Rattus norvegicus, UniProt P33533); assay: Inhibition of [3H]DPDPE binding to Opioid receptor delta 1
Procedure, shortened: (§1)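 Male Sprague-Dawley rat brain synaptosomes incubated with 0.62 pmol [3H]DPDPE in 50 mM HEPES pH 7.5, 5 mM MgCl2, 1 μM bestatin, bacitracin, 8% glycerol, soybean trypsin inhibitor, 100 μM PMSF; 2 h at 22 °C, duplicates. GF/C filtration, Tris-BSA washes, scintillation counting. 4-9 peptide concentrations over 2-3 log units, n = 3-8; Ki by Cheng-Prusoff.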

Mu-type opioid receptor [2] = target: T2, Mu-type opioid receptor (Rattus norvegicus, UniProt P33535); assay: Inhibition of [3H]DAGO binding to rat Opioid receptor mu 1
T2 sequence (P33535 whole entry): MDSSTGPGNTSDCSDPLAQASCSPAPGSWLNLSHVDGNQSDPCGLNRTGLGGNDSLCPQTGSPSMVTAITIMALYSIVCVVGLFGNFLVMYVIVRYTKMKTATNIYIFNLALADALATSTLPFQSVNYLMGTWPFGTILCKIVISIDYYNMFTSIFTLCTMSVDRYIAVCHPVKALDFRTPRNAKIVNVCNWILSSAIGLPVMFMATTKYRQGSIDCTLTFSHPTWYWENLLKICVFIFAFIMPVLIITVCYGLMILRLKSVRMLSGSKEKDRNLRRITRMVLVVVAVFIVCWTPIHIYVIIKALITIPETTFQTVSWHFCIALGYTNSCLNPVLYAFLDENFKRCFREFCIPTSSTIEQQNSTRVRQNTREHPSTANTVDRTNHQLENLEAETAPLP

[3] = target: T1, Delta-type opioid receptor; assay: Compound was tested for its binding affinity against opioid receptor delta using [3H]DPDPE as radioligand.; procedure, shortened: as §1
Mu-type opioid receptor [4] = target: T2, Mu-type opioid receptor; assay: Compound was tested for its binding affinity against opioid receptor mu using [3H]DAGO as radioligand.
[5] = Opioid receptor delta selectivity was defined as the ratio between Ki(opioid receptor mu)/Ki(opioid receptor delta); type: protein assay

T1 sequence (P33533 whole entry): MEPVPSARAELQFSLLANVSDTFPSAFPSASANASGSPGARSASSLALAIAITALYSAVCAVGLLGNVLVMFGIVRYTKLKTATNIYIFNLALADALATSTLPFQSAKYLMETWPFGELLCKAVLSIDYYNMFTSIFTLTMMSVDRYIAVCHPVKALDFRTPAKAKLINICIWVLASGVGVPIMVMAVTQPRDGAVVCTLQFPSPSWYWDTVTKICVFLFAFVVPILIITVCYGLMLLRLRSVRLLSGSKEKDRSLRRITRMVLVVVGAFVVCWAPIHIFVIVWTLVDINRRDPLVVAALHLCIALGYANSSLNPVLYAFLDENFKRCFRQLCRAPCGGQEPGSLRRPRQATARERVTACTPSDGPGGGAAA

Row | Structure (SMILES) | pKi [1] | pKi (Mu-type opioid receptor [2]) | pKi [3] | pKi (Mu-type opioid receptor [4]) | Selectivity [5]
1 | CSCC[C@@H](NC(=O)[C@H](CC(C)C)NC(=O)[C@H](Cc1c[nH]cn1)NC(=O)[C@H](Cc1ccccc1)NC(=O)[C@@H](CCSC)NC(=O)[C@@H](N)Cc1ccc(O)cc1)C(=O)N[C@@H](CC(=O)O)C(N)=O | 9.02 | 6.84 | – | – | –
2 | CSCC[C@H](NC(=O)[C@@H](CC(C)C)NC(=O)[C@H](Cc1c[nH]cn1)NC(=O)[C@H](Cc1ccccc1)NC(=O)[C@@H](CCSC)NC(=O)[C@@H](N)Cc1ccc(O)cc1)C(=O)N[C@@H](CC(=O)O)C(N)=O | 7.23 | 6.16 | – | – | –
3 | CSCC[C@H](NC(=O)[C@H](CC(C)C)NC(=O)[C@H](Cc1cnc[nH]1)NC(=O)[C@H](Cc1ccccc1)NC(=O)[C@@H](CCSC)NC(=O)[C@@H](N)Cc1ccc(O)cc1)C(=O)N[C@@H](CC(=O)O)C(N)=O [DELTORPHIN A] | – | – | 9.35 | 6.46 | –
4 | CSCC[C@H](NC(=O)[C@@H](CC(C)C)NC(=O)[C@H](Cc1ccccc1)NC(=O)[C@@H](CCSC)NC(=O)[C@@H](N)Cc1ccc(O)cc1)C(=O)N[C@@H](CC(=O)O)C(N)=O | 6.92 | 6.48 | – | – | –
5 | CSCC[C@H](NC(=O)[C@H](CC(C)C)NC(=O)[C@H](Cc1c[nH]cn1)NC(=O)[C@H](Cc1ccccc1)NC(=O)[C@@H](C)NC(=O)[C@@H](N)Cc1ccc(O)cc1)C(=O)N[C@@H](CC(=O)O)C(N)=O | – | – | 9.44 | 7.36 | 121
6 | CSCC[C@H](NC(=O)[C@H](CC(C)C)NC(=O)[C@H](Cc1ccccc1)NC(=O)[C@@H](CCSC)NC(=O)[C@H](N)Cc1ccc(O)cc1)C(=O)N[C@@H](CC(=O)O)C(N)=O | 6.32 | 5.13 | – | – | –
7 | CSCC[C@H](NC(=O)[C@H](CC(C)C)NC(=O)[C@@H](Cc1c[nH]cn1)NC(=O)[C@H](Cc1ccccc1)NC(=O)[C@@H](CCSC)NC(=O)[C@@H](N)Cc1ccc(O)cc1)C(=O)N[C@@H](CC(=O)O)C(N)=O | – | – | – | – | 178
8 | CSCC[C@H](NC(=O)[C@H](CC(C)C)NC(=O)[C@@H](Cc1cnc[nH]1)NC(=O)[C@H](Cc1ccccc1)NC(=O)[C@@H](CCSC)NC(=O)[C@@H](N)Cc1ccc(O)cc1)C(=O)N[C@@H](CC(=O)O)C(N)=O | – | – | 8.56 | 6.31 | –
9 | CSCC[C@H](NC(=O)[C@H](CC(C)C)NC(=O)[C@@H](Cc1ccccc1)NC(=O)[C@@H](CCSC)NC(=O)[C@@H](N)Cc1ccc(O)cc1)C(=O)N[C@@H](CC(=O)O)C(N)=O | 6.13 | 5.65 | – | – | –
10 | CCCC[C@H](NC(=O)[C@@H](N)Cc1ccc(O)cc1)C(=O)N[C@@H](Cc1ccccc1)C(=O)N[C@@H](Cc1c[nH]cn1)C(=O)N[C@@H](CC(C)C)C(=O)N[C@@H](CCSC)C(=O)N[C@@H](CC(=O)O)C(N)=O (H-Y[Nle]FHLMD-NH2) | – | – | – | – | 272
11 | CSCC[C@H](NC(=O)[C@H](CC(C)C)NC(=O)[C@H](Cc1c[nH]cn1)NC(=O)[C@@H](Cc1ccccc1)NC(=O)[C@@H](CCSC)NC(=O)[C@@H](N)Cc1ccc(O)cc1)C(=O)N[C@@H](CC(=O)O)C(N)=O | – | – | 7.40 | 5.63 | 59
12 | CSCC[C@H](NC(=O)[C@H](CC(C)C)NC(=O)[C@H](Cc1ccccc1)NC(=O)[C@@H](CCSC)NC(=O)[C@@H](N)Cc1ccc(O)cc1)C(=O)N[C@@H](CC(=O)O)C(N)=O | 7.90 | 6.45 | – | – | –
13 | CSCC[C@H](NC(=O)[C@H](CC(C)C)NC(=O)[C@H](Cc1cnc[nH]1)NC(=O)[C@H](Cc1ccccc1)NC(=O)[C@@H](CCSC)NC(=O)[C@H](N)Cc1ccc(O)cc1)C(=O)N[C@@H](CC(=O)O)C(N)=O | – | – | 6.26 | 5.13 | –
14 | CSCC[C@H](NC(=O)[C@H](CC(C)C)NC(=O)[C@H](Cc1ccccc1)NC(=O)[C@@H](CCSC)NC(=O)[C@@H](N)Cc1ccc(O)cc1)C(=O)N[C@H](CC(=O)O)C(N)=O | 8.02 | 6.57 | – | – | –
15 | CSCC[C@H](NC(=O)[C@H](CC(C)C)NC(=O)[C@H](Cc1c[nH]cn1)NC(=O)[C@H](Cc1ccccc1)NC(=O)[C@@H](CCSC)NC(=O)[C@@H](N)Cc1ccc(O)cc1)C(=O)N[C@H](CC(=O)O)C(N)=O | 9.27 | 6.90 | – | – | –
16 | CSCC[C@H](NC(=O)[C@H](CC(C)C)NC(=O)[C@H](Cc1c[nH]cn1)NC(=O)[C@H](Cc1ccccc1)NC(=O)[C@@H](CCSC)NC(=O)[C@H](N)Cc1ccc(O)cc1)C(=O)N[C@@H](CC(=O)O)C(N)=O | – | – | – | – | 14
17 | CSCC[C@@H](NC(=O)[C@H](CC(C)C)NC(=O)[C@H](Cc1ccccc1)NC(=O)[C@@H](CCSC)NC(=O)[C@@H](N)Cc1ccc(O)cc1)C(=O)N[C@@H](CC(=O)O)C(N)=O | 7.59 | 6.39 | – | – | –
18 | CSCC[C@H](NC(=O)[C@H](CC(C)C)NC(=O)[C@H](Cc1ccccc1)NC(=O)[C@@H](C)NC(=O)[C@@H](N)Cc1ccc(O)cc1)C(=O)N[C@@H](CC(=O)O)C(N)=O | 7.86 | 6.25 | – | – | –
19 | CSCC[C@H](NC(=O)[C@H](CC(C)C)NC(=O)[C@H](Cc1c[nH]cn1)NC(=O)[C@H](Cc1ccccc1)NC(=O)[C@@H](CCSC)NC(=O)[C@@H](N)Cc1ccc(O)cc1)C(=O)N[C@@H](CC(=O)O)C(N)=O | – | – | – | – | 764

Source: ChEMBL document CHEMBL1125419, “Stereospecificity of amino acid side chains in deltorphin defines binding to opioid receptors” (J Med Chem, 1992)
